According to ChEMBL document CHEMBL3526055, “Human metabolism of lapatinib, a dual kinase inhibitor: implications for hepatotoxicity” (Drug Metab Dispos, 2012):
Each block holds one molecule with its values, some of them ahead of it.

What was measured:
Assay type in all cases: ADME, organism-based
Plasma [1] = assay: Drug level in healthy human plasma treated with [14C]lapatinib at 250 mg, po administered as single dose by LC-MS/MS method; conditions: in vivo
Outline: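 Healthy volunteers (n=6) received a single 250 mg oral aqueous suspension of unlabeled plus [14C]-drug (89.1 μCi), fasted 10 h predose to ~4 h postdose. Samples were collected for 168 h. Plasma was extracted from 25 µl by protein precipitation with an isotope-labeled internal standard and quantified by validated LC/MS/MS over 5 to 5000 ng/ml. Medians were reported.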

[2] = Drug level in healthy human feces treated with [14C]lapatinib at 250 mg, po administered as single dose by LC-MS/MS method; conditions: in vivo
Plasma [3] = assay: Drug metabolism in healthy human plasma assessed as N-(3-chloro-4-(3-fluorobenzyloxy)phenyl)-6-(5-((hydroxy(2-(methylsulfonyl)ethyl)amino)methyl)furan-2-yl)quinazolin-4-amine formation at 250 mg, po administered as single dose by LC-MS/MS method; conditions: in vivo
Outline: (§1)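 Pooled plasma from subjects given a single 250 mg oral [14C] suspension was extracted (>90% recovery) and run on a C18 HPLC column at 45 °C. Positive-ion ESI single-quadrupole LC/MS used full scan m/z 100 to 900, with UV at 277 nm. Faeces were extracted with ethanol:acetonitrile:sample (3:3:1) for radio-HPLC profiling with off-line LSC fractions and nanoelectrospray MS.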

Plasma [4] = assay: Drug metabolism in healthy human plasma assessed as (E)-5-(4-(3-chloro-4-(3-fluorobenzyloxy)phenylamino)quinazolin-6-yl)furan-2-carbaldehyde oxime formation at 250 mg, po administered as single dose by LC-MS/MS method; conditions: in vivo; outline: as §1
Plasma [5] = assay: Drug metabolism in healthy human plasma assessed as (Z)-5-(4-(3-chloro-4-(3-fluorobenzyloxy)phenylamino)quinazolin-6-yl)furan-2-carbaldehyde oxime formation at 250 mg, po administered as single dose by LC-MS/MS method; conditions: in vivo; outline: as §1
Plasma [6] = assay: Drug metabolism in healthy human plasma assessed as 5-(4-(3-chloro-4-(3-fluorobenzyloxy)phenylamino)quinazolin-6-yl)furan-2-carbaldehyde formation at 250 mg, po administered as single dose by LC-MS/MS method; conditions: in vivo; outline: as §1
Plasma [7] = assay: Drug metabolism in healthy human plasma assessed as 5-(4-(3-chloro-4-(3-fluorobenzyloxy)phenylamino)quinazolin-6-yl)furan-2-carboxylic acid formation at 250 mg, po administered as single dose by LC-MS/MS method; conditions: in vivo; outline: as §1
[8] = Drug level in healthy human feces at 250 mg, po administered as single dose by LC-MS/MS method; conditions: read-out: Drug uptake
[9] = Drug metabolism in healthy human feces assessed as 6-(5-(aminomethyl)furan-2-yl)-N-(3-chloro-4-(3-fluorobenzyloxy)phenyl)quinazolin-4-amine formation at 250 mg, po administered as single dose by LC-MS/MS method; conditions: in vivo; outline: as §1
[10] = Drug recovery in healthy human urine at 250 mg, po administered as single dose after 0 to 144 hrs; conditions: read-out: Drug recovery
Outline: (§2)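 Six healthy subjects (3 male, 3 female) received a single 250 mg oral [14C] suspension. Urine was collected in intervals and faeces were collected up to 168 h postdose. Faeces were homogenized as a water slurry and triplicate ~0.2 g aliquots combusted. Urine and plasma were counted directly by LSC with quench and background correction. Results are reported as median % of dose.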

[11] = Drug recovery in healthy human urine at 250 mg, po administered as single dose after 0 to 168 hrs; conditions: read-out: Drug recovery; outline: as §2
Homo sapiens = assay: Total drug recovery in healthy human at 250 mg, po administered as single dose after 0 to 168 hrs; conditions: in vivo; outline: as §2
Plasma [12] = assay: Drug recovery in healthy human plasma at 250 mg, po administered as single dose; conditions: in vivo
Plasma [13] = assay: Drug metabolism in healthy human plasma assessed as 2-chloro-4-(6-(5-((2-(methylsulfonyl)ethylamino)methyl)furan-2-yl)quinazolin-4-ylamino)phenol formation at 250 mg, po administered as single dose by LC-MS/MS method; conditions: in vivo; outline: as §1
Plasma [14] = assay: Drug metabolism in healthy human plasma assessed as 4-(3-chloro-4-hydroxyphenylamino)-6-(5-((2-(methylsulfonyl)ethylamino)methyl)furan-2-yl)quinazolin-2-ol formation at 250 mg, po administered as single dose by LC-MS/MS method; conditions: in vivo; outline: as §1
Plasma [15] = assay: Drug metabolism in healthy human plasma assessed as N-((5-(4-(3-chloro-4-(3-fluorobenzyloxy)phenylamino)quinazolin-6-yl)furan-2-yl)methylene)-2-(methylsulfonyl)ethanamine oxide formation at 250 mg, po administered as single dose by LC-MS/MS method; conditions: in vivo; outline: as §1
Plasma [16] = assay: Drug metabolism in healthy human plasma assessed as 1-(5-(4-(3-chloro-4-(3-fluorobenzyloxy)phenylamino)quinazolin-6-yl)furan-2-yl)-N-(2-(methylsulfonyl)ethylidene)methanamine oxide formation at 250 mg, po administered as single dose by LC-MS/MS method; conditions: in vivo; outline: as §1
[17] = Drug recovery in healthy human urine at 250 mg, po administered as single dose; conditions: read-out: Drug recovery; outline: as §2
[18] = Total drug recovery in healthy human at 250 mg, po administered as single dose; conditions: in vivo, read-out: Drug recovery; outline: as §2
[19] = Drug recovery in healthy male human urine at 250 mg, po administered as single dose; conditions: read-out: Drug recovery; outline: as §2
[20] = Drug recovery in healthy male human feces at 250 mg, po administered as single dose; conditions: read-out: Drug recovery; outline: as §2
[21] = Total drug recovery in healthy male human at 250 mg, po administered as single dose; conditions: in vivo, read-out: Drug recovery; outline: as §2
[22] = Drug recovery in healthy female human urine at 250 mg, po administered as single dose; conditions: read-out: Drug recovery; outline: as §2
[23] = Drug recovery in healthy female human feces at 250 mg, po administered as single dose; conditions: read-out: Drug recovery; outline: as §2
[24] = Total drug recovery in healthy female human at 250 mg, po administered as single dose; conditions: in vivo, read-out: Drug recovery; outline: as §2
[25] = Drug recovery in healthy human feces at 250 mg, po administered as single dose after 0 to 24 hrs; conditions: read-out: Drug recovery; outline: as §2
[26] = Drug recovery in healthy human feces at 250 mg, po administered as single dose after 0 to 48 hrs; conditions: read-out: Drug recovery; outline: as §2
[27] = Drug recovery in healthy human feces at 250 mg, po administered as single dose after 0 to 72 hrs; conditions: read-out: Drug recovery; outline: as §2
[28] = Drug recovery in healthy human feces at 250 mg, po administered as single dose after 0 to 96 hrs; conditions: read-out: Drug recovery; outline: as §2
[29] = Drug recovery in healthy human feces at 250 mg, po administered as single dose after 0 to 120 hrs; conditions: read-out: Drug recovery; outline: as §2
[30] = Drug recovery in healthy human feces at 250 mg, po administered as single dose after 0 to 144 hrs; conditions: read-out: Drug recovery; outline: as §2
[31] = Drug recovery in healthy human feces at 250 mg, po administered as single dose after 0 to 168 hrs; conditions: read-out: Drug recovery; outline: as §2
[32] = Drug recovery in healthy human urine at 250 mg, po administered as single dose after 0 to 24 hrs; conditions: read-out: Drug recovery; outline: as §2
[33] = Drug recovery in healthy human urine at 250 mg, po administered as single dose after 0 to 48 hrs; conditions: read-out: Drug recovery; outline: as §2
[34] = Drug recovery in healthy human urine at 250 mg, po administered as single dose after 0 to 72 hrs; conditions: read-out: Drug recovery; outline: as §2
[35] = Drug recovery in healthy human urine at 250 mg, po administered as single dose after 0 to 96 hrs; conditions: read-out: Drug recovery; outline: as §2
[36] = Drug recovery in healthy human urine at 250 mg, po administered as single dose after 0 to 120 hrs; conditions: read-out: Drug recovery; outline: as §2

Drug metabolism (Plasma [1]): metabolite_detected | Drug uptake [2]: 14%
Structure (SMILES): O=C(O)c1ccc(-c2ccc3ncnc(Nc4ccc(OCc5cccc(F)c5)c(Cl)c4)c3c2)o1

Drug metabolism [2]: metabolite_detected
Structure (SMILES): CS(=O)(=O)CC[n+]1cc([O-])ccc1-c1ccc2ncnc(Nc3ccc(OCc4cccc(F)c4)c(Cl)c3)c2c1

Drug metabolism (Plasma [3]): metabolite_detected | Drug metabolism (Plasma [4]): metabolite_detected | Drug metabolism (Plasma [5]): metabolite_detected | Drug metabolism (Plasma [6]): metabolite_detected | Drug metabolism (Plasma [7]): metabolite_detected | dose excreted [8]: 27% | Drug metabolism [9]: metabolite_detected | dose excreted [10]: 1.16% | dose excreted [11]: 1.16% | Drug recovery (Homo sapiens): 93.1% | Drug recovery (Plasma [12]): > 90% | Drug metabolism (Plasma [13]): metabolite_not_detected | Drug metabolism (Plasma [14]): metabolite_not_detected | Drug metabolism (Plasma [15]): metabolite_detected | Drug metabolism (Plasma [16]): metabolite_detected | dose excreted [17]: 1.15% | dose excreted [18]: 93% | dose excreted [19]: 1% | dose excreted [20]: 93.6% | dose excreted [21]: 94.6% | dose excreted [22]: 1.3% | dose excreted [23]: 89.9% | dose excreted [24]: 91.5% | dose excreted [25]: 10.5% | dose excreted [26]: 45.3% | dose excreted [27]: 74.9% | dose excreted [28]: 78.4% | dose excreted [29]: 90.8% | dose excreted [30]: 91.4% | dose excreted [31]: 91.8% | dose excreted [32]: 1.01% | dose excreted [33]: 1.16% | dose excreted [34]: 1.16% | dose excreted [35]: 1.16% | dose excreted [36]: 1.16%
Structure (SMILES): CS(=O)(=O)CCNCc1ccc(-c2ccc3ncn[14c](Nc4ccc(OCc5cccc(F)c5)c(Cl)c4)c3c2)o1.Cc1ccc(S(=O)(=O)O)cc1.O

Drug uptake [2]: 3.9%
Structure (SMILES): CS(=O)(=O)CCNCc1ccc(-c2ccc3ncnc(Nc4ccc(O)c(Cl)c4)c3c2)o1

Drug uptake [2]: 6.3%
Structure (SMILES): Oc1ccc(-c2ccc3ncnc(Nc4ccc(OCc5cccc(F)c5)c(Cl)c4)c3c2)nc1

Drug metabolism (Plasma [1]): metabolite_detected
Structure (SMILES): CS(=O)(=O)CCN(O)Cc1ccc(-c2ccc3ncnc(Nc4ccc(OCc5cccc(F)c5)c(Cl)c4)c3c2)o1

Drug metabolism (Plasma [1]): metabolite_detected
Structure (SMILES): O/N=C/c1ccc(-c2ccc3ncnc(Nc4ccc(OCc5cccc(F)c5)c(Cl)c4)c3c2)o1

Drug uptake [2]: 3.3%
Structure (SMILES): CS(=O)(=O)CCNCc1ccc(-c2ccc3nc(O)nc(Nc4ccc(O)c(Cl)c4)c3c2)o1

Drug metabolism [2]: metabolite_detected
Structure (SMILES): NCc1ccc(-c2ccc3ncnc(Nc4ccc(OCc5cccc(F)c5)c(Cl)c4)c3c2)o1

Drug metabolism (Plasma [1]): metabolite_detected
Structure (SMILES): CS(=O)(=O)CC/[N+]([O-])=C/c1ccc(-c2ccc3ncnc(Nc4ccc(OCc5cccc(F)c5)c(Cl)c4)c3c2)o1

Drug metabolism (Plasma [1]): metabolite_detected
Structure (SMILES): CS(=O)(=O)C/C=[N+](/[O-])Cc1ccc(-c2ccc3ncnc(Nc4ccc(OCc5cccc(F)c5)c(Cl)c4)c3c2)o1

Drug metabolism (Plasma [1]): metabolite_detected
Structure (SMILES): O/N=C\c1ccc(-c2ccc3ncnc(Nc4ccc(OCc5cccc(F)c5)c(Cl)c4)c3c2)o1

Drug metabolism (Plasma [1]): metabolite_detected
Structure (SMILES): O=Cc1ccc(-c2ccc3ncnc(Nc4ccc(OCc5cccc(F)c5)c(Cl)c4)c3c2)o1
